For 38 variants, yeast fitness results are on record in the RNAGym collection of RNA variant scans (doi:10.1126/science.aae0568).

This sample holds only a part of the variants without activity.

B1: tRNA (parent)
chain: GUUCCGUUGGCGUAAUGGUAACGCGUCUCCCUCCUAAGGAGAAGACUGCGGGUUCGAGUCCCGUACGGAACG

Variants of B1 are the subject of this data set. The experiment in a line: yeast fitness relative to wild type (ratio to wild type); higher = fitter; tRNA-Arg(CCU), competitive growth, 37 C, YPD. In a few lines: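 For this measurement, the tRNA-Arg(CCU) gene was varied by chemical synthesis at a 3% per-site mutation rate across 69 sites, and each variant was placed at the native genomic locus in Saccharomyces cerevisiae. The pooled strains went through a 24-hour competition in YPD at 37°C in six parallel replicates, with amplicons from start and end populations read by 100-nucleotide paired-end sequencing. Darwinian fitness relative to wild type followed from the change in each genotype's frequency. Genotypes needed ≥ 100 starting reads, and estimates < 0.5 were set to 0.5.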
As for GUUCCGUUGGCGUAAUGGUAUCGCGUCUCCCUCCUAAGGAGAAGACUGCGGGUUCGUGUCGCGUACGGAACG, the yeast fitness is no more than 0.5. As to GUUCCGUUGGCGUAAUGGUAUGGCGUCUCCCUUCUAAGGAGAAGACUGCGGGUUCGAGUCCCGUACGGAACG, the yeast fitness was 0.572. In the case of GUUCCGUUGGCGUAAUGGUAUGGCGUCUCCCUUCUAAGGAGAAGACUGCGGGUUCGAGUCCCGUACGAAACG, the yeast fitness is no more than 0.5. The same measure for GUUCCGUUGGCGUAAUGGUAUCGCGUCUCCCUCCUAAGGAGAAGCCUGCGGGUUCGAGUCCCGUACGGAACG: 0.913; for GUUCCGUUGGCGUAAUGGUAUCGCGUCUCCCUCCUAAGGAGAAGUCUGCGGGUUCGAGUCCCGUACCGAACG: 0.598; for GUUCCGUUGGCGUAAUGGUAUCGCGUCUCCCUCCUAAGGAGACGUCUGGGGGUUCGAGUCUCGUACGGAACG: 0.56. The same measure for GUUCCGUUGGCGUAAUGGUAUCGCGUCUCCCUCCUAAGGGGAAGACUGCGGGUUCGAGUCCCGUACGGAACG: 0.633. The same measure for GUUCCGUUGGCGUAAUGGUAUCGCGUCUCCCUCCUAAGGCGAAGACUGCGGGUUCGACUCCCGUCGGGAACG: 0.523. As for GUUCCGUUGGCGUAAUGGUAUCGCGUCUCCCUCCUAAGGAGAUGACUGCGGGUUCGAGUCCCAUACGGAACG, the yeast fitness is no more than 0.5. As for GUUCCGUUGGCGUAAUGGUAUCGCGUCUCCCUCCUAAGGAGAAGACUGCGGGUUCGUGUCCCGUACGCAACG, the yeast fitness is no more than 0.5. The same measure for GUUCCGUUGGCGUAAUGGUAUCGCGUCUCCCUCCUAAGGGGAAGACUGGGGGUUCGAGUCCCGUACGGAACG: no more than 0.5. The same measure for GUUCCGUUGGCGUAAUGGUAUCGCGUCUCCCUCCUAAGGAGAAGACUGCGGGUUCGAGUCCCGUACGGGACG: 0.826.

For GUUCCGUUGGCGUAAUGGUAUCGCGUCUCCCUCCUAAGGAGAAGACUGCGGGUUCGAGUCCCGUACGGUACG, the yeast fitness stood at 0.686. The same measure for GUUCCGUUGGCGUAAUGGUAUCGCGUCUCCCUCCUAAGGGGAAGACUGCGGGUUCGAGUCCCGUACAGAACG: 0.553; for GUUCCGUUGGCGUAAUGGUAUCGCGUCUCCCUCCUAAGGAGAAGACUGCGGGUUCGCGUCCCGUACAGAACG: 0.556. Take GUUCCGUUGGCGUAAUGGUAUCGCGUCUCCCUCCUAAGGUGAAGACUGCGGGUUCGAGUCCCGUACGGCACG: the yeast fitness turned out to be 0.574.

Take GUUCCGUUGGCGUAAUGGUAUCGCGUCUCCCUCCUAAGGUGAAGACUGCGGGUUCGAGUCCCGUACGGAUCG: the yeast fitness amounted to 0.657. The same measure for GUUCCGUUGGCGUAAUGGUAUGGCGUCUCCCUCCUAAGGAGAAGACUGCGGGUUCGAGUGCCGUACGAAACG: no more than 0.5; for GUUCCGUUGGCGUAAUGGUAUCGCGUCUCCCUCCUAAGGCGAAGACUGCGGGUUCGAGCCCUGUACUGAACG: no more than 0.5.

For GUUCCGUUGGCGUAAUGGUAUCGCGUCUCCCUCCUAAGGAGCAGACUGCGGGUUCGAGUCCCGUACGGAACG, the yeast fitness was determined as 0.741. As for GUUCCGUUGGCGUAAUGGUAUCGCGUCUCCCUCCUAAGGAGACGACUGCGGGUUCGAGUCCCGUACGGAACG, the figure is 0.974; as for GUUCCGUUGGCGUAAUGGUAUGGCGUCUCCUUCCUAAGGAGAAGACUGCGGGUAUGAGUCCCGUACGGAACG, no more than 0.5. The same measure for GUUCCGUUGGCGUAAUGGUAUCGCGUCUCCCUCCUAAGGAGAAGACUGCGGGUUCGAGUCCCGUACGGAGCG: 0.786; for GUUCCGUUGGCGUAAUGGUAUCGCGUCUCCCUCCUAAGGAGGAGACUGCGGGUUCGAGUACCGUACGGAACG: no more than 0.5. On to GUUCCGUUGGCGUAAUGGUAUAGCGUCUCCCUCCUAAGGAGAAGACUGCCGGUUCGAGUCCCGUACAGAACG, for which the yeast fitness was no more than 0.5. As for GUUCCGUUGGCGUAAUGGUAUCGCGUCUCCCUCCUAAGGAGAAGACUGCGGGUUCGGGUCCCGUACGGAACG, the figure is 0.882; as for GUUCCGUUGGCGUAAUGGUAUCGCGUCUCCCUCCUAAGGAGAAGACUGCGGGUUCGCGUCCCGUACGGAACG, 0.619. As for GUUCCGUUGGCGUAAUGGUAUUGCGUCUCCCUCCUAGGGAGAAACAUGCGGGUUUGAGGCCCGCACGGAACG, the figure is no more than 0.5; as for GUUCCGUUGGCGUAAUGGUAUUGCGUCUCCCUCCUGAGGAGAAGACUGAGGGUUCGAGUCCCGUACGGAACG, no more than 0.5. Regarding GUUCCGUUGGCGUAAUGGUAUGGCGUCUCCCUCCUAAGGAGAAGACUGCGGGUUCGAGUCCCGUACGGAACG, the yeast fitness is 1.01. The same measure for GUUCCGUUGGCGUAAUGGUAUUGCGUCUCCCUCCUAAGGAGAAGACUGCGGGUUCGAGUCCCGUACGGAACG: 0.546; for GUUCCGUUGGCGUAAUGGUAUGGCGUCUCCCUCCUAAGGAGAAGACUGCGCGUUCGAGUCCCGUACGGAACG: no more than 0.5. As for GUUCCGUUGGCGUAAUGGUAUAGCGUCUCCCUCCUAACGAGAAGUCUGCGGGUUCGAGUCCCGUACGGAACG, the figure is no more than 0.5. Regarding GUUCCGUUGGCGUAAUGGUAUCGCGUCUCCCUCCUAAGGAGAAGACUGCGGGUUCGAGUCCCGUGCGGAACG, the yeast fitness was 0.942. As for GUUCCGUUGGCGUAAUGGUAUCGCGUCUCCCUCCUAAGGAGAAGGCUGCGGGUUCGAGUCCGGUACGGAACG, the figure is 0.996; as for GUUCCGUUGGCGUAAUGGUAUGGCGUCUCCCUCCUAAGGAGAAGACUGCGGGUUAGAGUCCCGUACGGAACG, no more than 0.5. The same measure for GUUCCGUUGGCGUAAUGGUAUCGCGUCUCCCUCCUAAGGAGGAGACUGCGGGUUUGAGUCCCGUACGGAACG: 0.601; for GUUCCGUUGGCGUAAUGGUAUCGCGUCUCCCUCCUAAGGAGAAGUCUGCGGAUUCGAGUCCCGUACGGAACG: no more than 0.5.
